Test results published in ChEMBL document CHEMBL4229376, “Optimization of the pharmacokinetic properties of potent anti-trypanosomal triazine derivatives” (Eur J Med Chem, 2018).
pIC50: −log10 of the molar value. Active and inactive are the calls of the source. The calls are words filed in the database; no cut-off is given here.

Columns and labels:
[1] = Protein binding in mouse plasma at 10 uM after 6 hrs by equilibrium dialysis and LC-MS analysis; assay type: ADME, cell-free; settings: read-out: PPB (converted)
[2] = tested on: Trypanosoma brucei brucei; assay: Antitrypanosomal activity against Trypanosoma brucei brucei Squib 427 infected in Swiss mouse assessed as mouse survival at 25 mg/kg, po bid for 5 days and measured on day 14 post infection; assay type: functional, organism-based
In short: (§1)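 Acute T. b. brucei mouse infection model. Dosing was PO or IP at 10–50 mg/kg, once (SID) or twice (BID) daily for 5 days after infection, with 3 mice per group. […] Read-outs were mean survival time and survivors on day 14 post infection.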

[3] = AUC (0 to >4 hrs) in Swiss mouse infected with Trypanosoma brucei brucei Squib 427 at 50 mg/kg, po bid for 5 days by UPLC/MS/ESI analysis; assay type: ADME, organism-based; settings: in vivo
[4] = Drug metabolism in mouse liver microsomes assessed as UGT mediated compound […] by measuring parent compound remaining at 5 uM after 15 mins in presence of UDPGA by UPLC/MS/ESI analysis; assay type: ADME; settings: 0.25 h
In short: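 Metabolic stability was run with mouse liver microsomal fraction (S9) and read as percent parent compound remaining over incubation time. Diclofenac served as the reference compound.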

[5] = Clearance in Swiss mouse infected with Trypanosoma brucei brucei Squib 427 at 25 mg/kg, po administered as single dose after 24 hrs by UPLC/MS/ESI analysis; assay type: ADME, organism-based; settings: in vivo
[6] = Drug metabolism in human plasma assessed as parent compound remaining after 15 mins by UPLC/MS/ESI analysis; assay type: ADME, cell-free; settings: read-out: Stability
[7] = Drug metabolism in human liver microsomes assessed as UGT mediated compound […] by measuring parent compound remaining at 5 uM after 15 mins in presence of UDPGA by UPLC/MS/ESI analysis; assay type: ADME; settings: read-out: Stability
[8] = AUC (0 to >4 hrs) in Swiss mouse at 25 mg/kg, po administered as single dose by UPLC/MS/ESI analysis; assay type: ADME, organism-based; settings: in vivo
In short: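 Mice in groups received one oral dose of 25 or 50 mg/kg. Plasma concentrations were followed over time up to 24 h, and PK parameters including T1/2 were derived from the concentration–time profile.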

[9] = tested on: Trypanosoma brucei brucei; assay: Antitrypanosomal activity against Trypanosoma brucei brucei Squib 427 infected in Swiss mouse at 50 mg/kg, po administered as single dose after 24 hrs; assay type: functional, organism-based; settings: Squib 427, 24 h
[10] = tested on: Trypanosoma brucei brucei; assay: Antitrypanosomal activity against Trypanosoma brucei brucei Squib 427 infected in Swiss mouse assessed as mean survival days at 50 mg/kg, po bid for 5 days; assay type: functional
In short: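 Acute mouse infection model with T. b. brucei. Dosing ran for 5 days after infection, orally or intraperitoneally, once or twice daily. Groups were 3 mice each, with vehicle-treated infected controls. The read-out was mean survival time in days, plus the number of survivors on day 14 post-infection.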

[11] = tested on: Trypanosoma brucei brucei; assay: Antitrypanosomal activity against Trypanosoma brucei brucei Squib 427 infected in Swiss mouse assessed as mouse survival at 10 mg/kg, ip administered as single dose for 5 days and measured on day 14 post infection; assay type: functional, organism-based; in short: as §1
Mus musculus = assay: Apparent volume of distribution in Swiss mouse infected with Trypanosoma brucei brucei Squib 427 at 50 mg/kg, po bid for 5 days after 24 hrs by UPLC/MS/ESI analysis; assay type: ADME, organism-based; settings: in vivo
[12] = Drug level in Swiss mouse blood infected with Trypanosoma brucei brucei Squib 427 at 25 mg/kg, po bid for 5 days measured after 2 hrs after last dose by UPLC/MS/ESI analysis; assay type: ADME, organism-based; settings: whole blood, read-out: Drug uptake

In the case of Nc1nc(Nc2ccc(F)cc2)nc(Oc2ccc(F)cc2)n1, the fraction unbound at 6 h, 10 µM [1] was 0.023, the Activity [2] was “inactive” and the AUC [3] was 9350 ng·h/mL. It also gave a Stability [4] of 97%, a CL/F [5] of 176 mL/min and a remaining at 0.25 h [6] of 80%. For the same molecule, the remaining at 0.25 h, 5 µM [7] was 107%, the AUC at 4 h [8] was 13800 ng·h/mL and the pIC50 [9] was 6.20. For the same molecule, the MST [10] was 5.7 days, the Activity [11] was “inactive” and the Vz (Mus musculus) was 10.9 L. The concentration at 2 h [12] was 1100 ng/mL.
